From PMC4832308 (Cancer, 2015)

Tested on: patients with advanced solid tumors or multiple myeloma
Experiment: phase 1 dose escalation: safety, tolerability, DLT, MTD
Assay type: in vivo, human
Procedure, shortened: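 Modified accelerated titration from 7.5 mg, oral daily in 28-day cycles. Single-patient cohorts used 100% increments until the first drug-related grade ≥2 toxicity, then 6-patient cohorts used ~50% steps. A dose with ≥2 DLTs was nontolerated. MTD was the last lower dose with 0–1 of 6 DLTs in cycle 1. Adverse events were graded by NCI CTCAE version 4.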

SMILES: CO[C@H]1CC[C@H](N2C(=O)CNc3ncc(-c4ccc(C(C)(C)O)nc4)nc32)CC1 [CC‐223]
- Dyspnea (treatment‐related AE) (45 mg, Any Grade): 1 (11) n (%)
- Fatigue (treatment‐related AE) (45 mg, Any Grade): 5 (56) n (%)
- Hyperglycemia (treatment‐related AE) (45 mg, Any Grade): 4 (44) n (%)
- Increased glycosylated hemoglobin (treatment‐related AE) (45 mg, Any Grade): 2 (22) n (%)
- Mucositis (treatment‐related AE) (45 mg, Any Grade): 3 (33) n (%)
- Nausea (treatment‐related AE) (45 mg, Any Grade): 6 (67) n (%)
- Pruritus (treatment‐related AE) (45 mg, Any Grade): 2 (22) n (%)
- Rash (treatment‐related AE) (45 mg, Any Grade): 2 (22) n (%)
- Rash pruritic (treatment‐related AE) (45 mg, Any Grade): 0 n (%)
- Thrombocytopenia (treatment‐related AE) (45 mg, Any Grade): 2 (22) n (%)
- Vomiting (treatment‐related AE) (45 mg, Any Grade): 2 (22) n (%)
- Arthralgia (treatment‐related AE) (45 mg, Grade ≥3): 0 n (%)
- Asthenia (treatment‐related AE) (45 mg, Grade ≥3): 0 n (%)
- Decreased appetite (treatment‐related AE) (45 mg, Grade ≥3): 0 n (%)
- Diarrhea (treatment‐related AE) (45 mg, Grade ≥3): 0 n (%)
- Dry mouth (treatment‐related AE) (45 mg, Grade ≥3): 0 n (%)
- Dysgeusia (treatment‐related AE) (45 mg, Grade ≥3): 0 n (%)
- Dyspnea (treatment‐related AE) (45 mg, Grade ≥3): 0 n (%)
- Fatigue (treatment‐related AE) (45 mg, Grade ≥3): 1 (11) n (%)
- Hyperglycemia (treatment‐related AE) (45 mg, Grade ≥3): 1 (11) n (%)
- Increased glycosylated hemoglobin (treatment‐related AE) (45 mg, Grade ≥3): 0 n (%)
- Mucositis (treatment‐related AE) (45 mg, Grade ≥3): 0 n (%)
- Nausea (treatment‐related AE) (45 mg, Grade ≥3): 0 n (%)
- Pruritus (treatment‐related AE) (45 mg, Grade ≥3): 0 n (%)
- Rash (treatment‐related AE) (45 mg, Grade ≥3): 1 (11) n (%)
- Rash pruritic (treatment‐related AE) (45 mg, Grade ≥3): 0 n (%)
- Thrombocytopenia (treatment‐related AE) (45 mg, Grade ≥3): 0 n (%)
- Vomiting (treatment‐related AE) (45 mg, Grade ≥3): 0 n (%)
- Dose interruptions (60 mg): 7
- Dose reductions (60 mg): 5
- Arthralgia (treatment‐related AE) (60 mg, Any Grade): 2 (29) n (%)
- Asthenia (treatment‐related AE) (60 mg, Any Grade): 3 (43) n (%)
- Decreased appetite (treatment‐related AE) (60 mg, Any Grade): 2 (29) n (%)
- Diarrhea (treatment‐related AE) (60 mg, Any Grade): 5 (71) n (%)
- Dry mouth (treatment‐related AE) (60 mg, Any Grade): 0 n (%)
- Dysgeusia (treatment‐related AE) (60 mg, Any Grade): 1 (14) n (%)
- Dyspnea (treatment‐related AE) (60 mg, Any Grade): 1 (14) n (%)
- Fatigue (treatment‐related AE) (60 mg, Any Grade): 7 (100) n (%)
- Hyperglycemia (treatment‐related AE) (60 mg, Any Grade): 4 (57) n (%)
- Increased glycosylated hemoglobin (treatment‐related AE) (60 mg, Any Grade): 2 (29) n (%)
- Mucositis (treatment‐related AE) (60 mg, Any Grade): 5 (71) n (%)
- Nausea (treatment‐related AE) (60 mg, Any Grade): 3 (43) n (%)
- Pruritus (treatment‐related AE) (60 mg, Any Grade): 0 n (%)
- Rash (treatment‐related AE) (60 mg, Any Grade): 3 (43) n (%)
- Rash pruritic (treatment‐related AE) (60 mg, Any Grade): 2 (29) n (%)
- Thrombocytopenia (treatment‐related AE) (60 mg, Any Grade): 0 n (%)
- Vomiting (treatment‐related AE) (60 mg, Any Grade): 5 (71) n (%)
- Arthralgia (treatment‐related AE) (60 mg, Grade ≥3): 1 (14) n (%)
- Asthenia (treatment‐related AE) (60 mg, Grade ≥3): 0 n (%)
- Decreased appetite (treatment‐related AE) (60 mg, Grade ≥3): 0 n (%)
- Diarrhea (treatment‐related AE) (60 mg, Grade ≥3): 1 (14) n (%)
- Dry mouth (treatment‐related AE) (60 mg, Grade ≥3): 0 n (%)
- Dysgeusia (treatment‐related AE) (60 mg, Grade ≥3): 0 n (%)
- Dyspnea (treatment‐related AE) (60 mg, Grade ≥3): 0 n (%)
- Fatigue (treatment‐related AE) (60 mg, Grade ≥3): 1 (14) n (%)
- Hyperglycemia (treatment‐related AE) (60 mg, Grade ≥3): 2 (29) n (%)
- Increased glycosylated hemoglobin (treatment‐related AE) (60 mg, Grade ≥3): 0 n (%)
- Mucositis (treatment‐related AE) (60 mg, Grade ≥3): 2 (29) n (%)
- Nausea (treatment‐related AE) (60 mg, Grade ≥3): 0 n (%)
- Pruritus (treatment‐related AE) (60 mg, Grade ≥3): 0 n (%)
- Rash (treatment‐related AE) (60 mg, Grade ≥3): 1 (14) n (%)
- Rash pruritic (treatment‐related AE) (60 mg, Grade ≥3): 2 (29) n (%)
- Thrombocytopenia (treatment‐related AE) (60 mg, Grade ≥3): 0 n (%)
- Vomiting (treatment‐related AE) (60 mg, Grade ≥3): 0 n (%)
- Arthralgia (treatment‐related AE) (Overall (N = 28), Any Grade): 4 (14) n (%)
- Asthenia (treatment‐related AE) (Overall (N = 28), Any Grade): 7 (25) n (%)
- Decreased appetite (treatment‐related AE) (Overall (N = 28), Any Grade): 9 (32) n (%)
- Diarrhea (treatment‐related AE) (Overall (N = 28), Any Grade): 13 (46) n (%)
- Dry mouth (treatment‐related AE) (Overall (N = 28), Any Grade): 3 (11) n (%)
- Dysgeusia (treatment‐related AE) (Overall (N = 28), Any Grade): 5 (18) n (%)
- Dyspnea (treatment‐related AE) (Overall (N = 28), Any Grade): 3 (11) n (%)
- Fatigue (treatment‐related AE) (Overall (N = 28), Any Grade): 18 (64) n (%)
- Hyperglycemia (treatment‐related AE) (Overall (N = 28), Any Grade): 12 (43) n (%)
- Increased glycosylated hemoglobin (treatment‐related AE) (Overall (N = 28), Any Grade): 4 (14) n (%)
- Mucositis (treatment‐related AE) (Overall (N = 28), Any Grade): 11 (39) n (%)
- Nausea (treatment‐related AE) (Overall (N = 28), Any Grade): 14 (50) n (%)
- Pruritus (treatment‐related AE) (Overall (N = 28), Any Grade): 4 (14) n (%)
- Rash (treatment‐related AE) (Overall (N = 28), Any Grade): 7 (25) n (%)
- Rash pruritic (treatment‐related AE) (Overall (N = 28), Any Grade): 3 (11) n (%)
- Thrombocytopenia (treatment‐related AE) (Overall (N = 28), Any Grade): 3 (11) n (%)
- Vomiting (treatment‐related AE) (Overall (N = 28), Any Grade): 9 (32) n (%)
- Arthralgia (treatment‐related AE) (Overall (N = 28), Grade ≥3): 1 (4) n (%)
- Asthenia (treatment‐related AE) (Overall (N = 28), Grade ≥3): 0 n (%)
- Decreased appetite (treatment‐related AE) (Overall (N = 28), Grade ≥3): 0 n (%)
- Diarrhea (treatment‐related AE) (Overall (N = 28), Grade ≥3): 1 (4) n (%)
- Dry mouth (treatment‐related AE) (Overall (N = 28), Grade ≥3): 0 n (%)
- Dysgeusia (treatment‐related AE) (Overall (N = 28), Grade ≥3): 0 n (%)
- Dyspnea (treatment‐related AE) (Overall (N = 28), Grade ≥3): 0 n (%)
- Fatigue (treatment‐related AE) (Overall (N = 28), Grade ≥3): 2 (7) n (%)
- Hyperglycemia (treatment‐related AE) (Overall (N = 28), Grade ≥3): 5 (18) n (%)
- Increased glycosylated hemoglobin (treatment‐related AE) (Overall (N = 28), Grade ≥3): 0 n (%)
- Mucositis (treatment‐related AE) (Overall (N = 28), Grade ≥3): 2 (7) n (%)
- Nausea (treatment‐related AE) (Overall (N = 28), Grade ≥3): 0 n (%)
- Pruritus (treatment‐related AE) (Overall (N = 28), Grade ≥3): 0 n (%)
- Rash (treatment‐related AE) (Overall (N = 28), Grade ≥3): 2 (7) n (%)
- Rash pruritic (treatment‐related AE) (Overall (N = 28), Grade ≥3): 2 (7) n (%)
- Thrombocytopenia (treatment‐related AE) (Overall (N = 28), Grade ≥3): 0 n (%)
- Vomiting (treatment‐related AE) (Overall (N = 28), Grade ≥3): 0 n (%)
- Dose interruptions (Total): 22
- treatment‐related AE: asthenia (all patients, any grade): 25%
- treatment‐related AE: decreased appetite (all patients, any grade): 32%
- treatment‐related AE: fatigue (all patients, any grade): 64%
- treatment‐related AE: nausea (all patients, any grade): 50%
- treatment‐related AE: rash (all patients, any grade): 25%
- treatment‐related AE: vomiting (all patients, any grade): 32%
- treatment‐related AE: hyperglycemia (all patients, grade ≥3): 18%
- patients requiring dose interruptions (at the MTD (45 mg/d)): 55.6%
- patients requiring dose reductions (at the MTD (45 mg/d)): 11.1%
- treatment‐related hyperglycemia, number of patients (grade ≥3, 30‐mg/d cohort): 2 n
- treatment‐related hyperglycemia, number of patients (grade ≥3, 45‐mg/d cohort): 1 n
- treatment‐related hyperglycemia, number of patients (grade ≥3, 60‐mg/d cohort): 2 n
- maximum tolerated dosage (MTD) (oral daily dosing, 28‐day cycles): 45 mg/day
- median time to dose reduction (overall): 25 days
- increases in glucose, insulin, and C‐peptide levels (patients receiving doses ≥30 mg/d): dose‐dependent
- patients with dose‐limiting toxicities (treatment cycle 1, all cohorts): Four
